Assay: Toxicity liver stage against HepG2, at 10uM
Type: cell-based
Parameters: test concentration 10 uM, cell line HepG2-A16-CD81EGFP
Details: human, HepG2-A16-CD81EGFP cells; read-out: INHIBITION
In short: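 Uninfected HepG2-A16-CD81EGFP cells, 3 × 10^3 per well, 1536-well, plated on prespotted compound at 10 μM final, parasite-free screening media added to match infected plates; puromycin 10 μM positive, DMSO 0.5% negative; run in parallel with 48 h PbLuc assay at 37 °C, 5% CO2; viability by CellTiter-Glo luminescence, normalized to controls.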

CC(C)(C)NC(=O)CN1CCCN(c2ccc(C#N)cn2)CC1
cytotoxicity at 10 µM: -4.31%

Cc1[nH]ncc1CCCNC(=O)Nc1ccc(C#N)cc1
cytotoxicity at 10 µM: 1.8%

F[C@@H]1CN(Cc2ccccc2)C[C@@H]1OCc1nc2ccccc2[nH]1
cytotoxicity at 10 µM: 4.61%

O=C([C@@H]1Cc2[nH]cnc2CN1Cc1cc2ccccc2o1)N1CCCC1
cytotoxicity at 10 µM: 2.23%

CCCNc1ccc(C(=O)NCCc2ccc(Cl)cc2)cn1
cytotoxicity at 10 µM: -1.05%

O=c1n(Cc2ccc(F)cc2)nc2ncccn12
cytotoxicity at 10 µM: -8.18%

CCCn1cnc2c(cnn2-c2cccc(C)c2C)c1=O
cytotoxicity at 10 µM: -8.17%

O=C(NCc1ccco1)[C@H]1C[C@H]2OCC[C@H]2N(C(=O)c2ccnnc2)C1
cytotoxicity at 10 µM: -10.3%

CS(=O)(=O)NC[C@@H]1OC[C@H]2CN(C(=O)c3cnccn3)CC[C@H]21
cytotoxicity at 10 µM: 2.98%

CS(=O)(=O)N1CCC2(COCc3cnc(-c4ccccc4)nc32)C1 (configuration not stated)
cytotoxicity at 10 µM: 1.22%

Cc1cc(O)c(OCC(=O)/N=c2\[nH]c(C)c(C)s2)cn1
cytotoxicity at 10 µM: 8.6%

OCCNc1nc(Nc2ccccc2)c2nccnc2n1
cytotoxicity at 10 µM: 3.72%

CC(C)n1[nH]c(=O)c2c1NC(=O)CC2c1cccc2cccnc12 (configuration not stated)
cytotoxicity at 10 µM: 2.83%

Cn1nc(CNC(=O)C2CC2)cc1C1CC1
cytotoxicity at 10 µM: 1.96%

CC(C)NC(=O)c1ccc2c(c1)nc1n2CCN(C(C)C)C1
cytotoxicity at 10 µM: 3.54%

COc1ccc2nnc(C(=O)NC3CCCC3)nc2c1
cytotoxicity at 10 µM: 6.17%

CCn1cc(CN(C)S(=O)(=O)c2ccc(Cl)cc2)cn1
cytotoxicity at 10 µM: 3.77%

CC(C)N1CCC(Cc2cncc(-c3cccc(C(=O)O)c3)n2)C1 (configuration not stated)
cytotoxicity at 10 µM: 9.11%

CCOc1cccc(NC(=O)c2cc[nH]n2)n1
cytotoxicity at 10 µM: 3.51%

COCC(=O)Nc1ccc(C)cc1-c1nc(C2CC2)no1
cytotoxicity at 10 µM: -3.67%

NC(=O)c1ccc(N2CCN(CCCc3cn[nH]c3)CC2)cc1
cytotoxicity at 10 µM: -153%

COc1ncccc1CNCc1cnc(N2CCOCC2)nc1
cytotoxicity at 10 µM: 2.38%

Cn1cc(NC(=O)N2CCCC2c2cccnc2)ccc1=O (configuration not stated)
cytotoxicity at 10 µM: -3.73%

O=C(NCC1CC1)c1ccc(NC(=O)c2ccco2)cc1
cytotoxicity at 10 µM: 7.91%

COc1ccc(OC)c(-c2csc(-c3cccc(C(=O)O)c3)n2)c1
cytotoxicity at 10 µM: 3.75%

COCCNC(=O)NCC(C)c1ccccc1OC (configuration not stated)
cytotoxicity at 10 µM: 0.284%

CCc1nc(CN2CCCN(C(=O)c3cccn3C)CC2)cs1
cytotoxicity at 10 µM: 3.41%

c1cnc(-c2nc(C3CCOC3)no2)cn1 (configuration not stated)
cytotoxicity at 10 µM: 7.09%

CCn1ccnc1CN1CCN(c2ncnc3ccccc23)CC1
cytotoxicity at 10 µM: -1.8%

Cc1noc(C)c1CCCNC(=O)C1CCCN(C(=O)C2CC2)C1 (configuration not stated)
cytotoxicity at 10 µM: -0.185%

Cn1c(NCC(=O)N2CCCCC2)c(C#N)c(=O)n(C)c1=O
cytotoxicity at 10 µM: 5.83%

COc1ccc(N(C)C(=O)c2ccc(Cl)c(S(C)(=O)=O)c2)cn1
cytotoxicity at 10 µM: -11.2%

Cc1ccc(S(=O)(=O)NC(=O)COc2cccc(C#N)c2)c(C)c1
cytotoxicity at 10 µM: 3.73%

CC(NC(=O)Nc1cc(F)cc(F)c1)c1nc[nH]n1 (configuration not stated)
cytotoxicity at 10 µM: -4.02%

CC(Cn1cccn1)NC(=O)Nc1ccc(N2CCCC2)nc1 (configuration not stated)
cytotoxicity at 10 µM: -0.708%

Fc1cccc(-n2cccn2)c1NCc1nnc(C2CC2)o1
cytotoxicity at 10 µM: -5.48%

Cc1cc(NC(=O)N2CCOC(C(N)=O)C2)ccc1Br (configuration not stated)
cytotoxicity at 10 µM: -154%

Cc1ccc(C(=O)NCC2Cc3ccccc3O2)cc1S(C)(=O)=O (configuration not stated)
cytotoxicity at 10 µM: 1.05%

COc1ncnc(N)c1CNCC(C)SC (configuration not stated)
cytotoxicity at 10 µM: -0.554%

O=C1CC(CNc2cncc(Cl)n2)c2ccccc2N1 (configuration not stated)
cytotoxicity at 10 µM: -0.99%

CCC1CN(c2cnn(-c3ccccc3)c(=O)c2Cl)CCO1 (configuration not stated)
cytotoxicity at 10 µM: -17.4%

CCCN(CCC)S(=O)(=O)NCCc1cc(C)ccc1OC
cytotoxicity at 10 µM: 7.75%

Cc1cc(CNC(=O)c2cc(C(C)C)n(C)n2)ccc1S(C)(=O)=O
cytotoxicity at 10 µM: -3.11%

COCCN(CCN(C)C)C(=O)NC1CCc2ccccc2C1 (configuration not stated)
cytotoxicity at 10 µM: -5.17%

CC(C)OCc1cccc(NC(=O)N2CCCC(CCC(N)=O)C2)c1 (configuration not stated)
cytotoxicity at 10 µM: 3.49%

Cc1ccccc1C(NC(=O)CNC(=O)c1ccoc1C)C(C)C (configuration not stated)
cytotoxicity at 10 µM: 2.74%

CCc1cnc(NC(=O)NC2CCN(C3CCCC3)CC2)s1
cytotoxicity at 10 µM: -7.27%

Cc1cccc(CC(=O)Nc2cccnc2N2CCC(CO)CC2)c1
cytotoxicity at 10 µM: -2.23%

O=C(CNc1ccc(OC2CCOC2)cc1)NCc1ccc(F)cc1 (configuration not stated)
cytotoxicity at 10 µM: 3.4%

CC(=O)c1cccc(NCC(=O)NC(N)=O)c1
cytotoxicity at 10 µM: 2.54%

Cn1cc(-c2csc(N3CCOCC3)n2)cn1
cytotoxicity at 10 µM: 0.469%

Cc1csc2ncc(-c3ccnc(N4CCCC4)n3)c(=O)n12
cytotoxicity at 10 µM: -13.2%

CCOC(=O)N1CCC2(CC1)N=C(CCC(C)C)NC2=O
cytotoxicity at 10 µM: -6.55%

Cc1ccccc1[C@@H]1CN(CCOCCO)C[C@H]1C(=O)O
cytotoxicity at 10 µM: -4.54%

Cn1c(Cn2ccnc2)nnc1C1CCN(C(=O)c2ccoc2)CC1
cytotoxicity at 10 µM: -120%

CC(C)Cc1cc(C(=O)NCC2CCCN(c3ccccn3)C2)on1 (configuration not stated)
cytotoxicity at 10 µM: 0.101%

Cc1ccnc(N2CCN(C3CCS(=O)(=O)C3)CC2)n1 (configuration not stated)
cytotoxicity at 10 µM: -2.71%

CN1CCCC2(CCN(c3cccc(C(F)(F)F)n3)C2)C1=O (configuration not stated)
cytotoxicity at 10 µM: 7.87%

COc1ccccc1[C@@H]1CN(Cc2cnc(N(C)C)nc2)C[C@H]1C(=O)O
cytotoxicity at 10 µM: -3.89%

CC(C)Cc1cc(C(=O)NCC2CCCN(Cc3ccco3)C2)on1 (configuration not stated)
cytotoxicity at 10 µM: -5.12%

O=C(Nc1ccc(-c2ccco2)cc1)C1CCCN(Cc2ccon2)C1 (configuration not stated)
cytotoxicity at 10 µM: 1.17%

CC(C1CCN(Cc2ccccc2OC(F)F)CC1)N1CCOCC1 (configuration not stated)
cytotoxicity at 10 µM: -7.4%

O=c1[nH]c2ccccc2cc1CN(Cc1ccccn1)CC1CCCO1 (configuration not stated)
cytotoxicity at 10 µM: -4.84%

CC(O)C1CCN(C(=O)Nc2nc(-c3ccccc3)ns2)CC1 (configuration not stated)
cytotoxicity at 10 µM: -135%

COc1cc2[nH]c(=O)c(CN3CCC[C@@H]3C(N)=O)cc2c(OC)c1OC
cytotoxicity at 10 µM: -6.84%

Cc1nc(C(C)C)sc1C(=O)NCCSc1ccccn1
cytotoxicity at 10 µM: 3.76%

Cc1cc(C(=O)N2CCC3(CCC(=O)N(CC(N)=O)C3)CC2)ccc1O
cytotoxicity at 10 µM: -7.5%

CC(NC(=O)c1cc2n(n1)CCCN(C)C2)c1cn2ncsc2n1 (configuration not stated)
cytotoxicity at 10 µM: -6.73%

NC(=O)CCn1cc(CNCCCc2ccncc2)c2ccccc21
cytotoxicity at 10 µM: 7.28%

Cc1ccc(NC(=O)N2CCCC(O)(CO)CC2)cc1Cl (configuration not stated)
cytotoxicity at 10 µM: 1.96%

COc1ncccc1-c1cc(C(=O)NC2CC2)ccn1
cytotoxicity at 10 µM: -11.8%

OCC(CO)N1CCC(c2nnc(Cn3ccnc3)n2C2CC2)CC1
cytotoxicity at 10 µM: -4.36%

COCCN(C)c1nc(-c2ccncc2)nc2c1CCN(C(C)=O)C2
cytotoxicity at 10 µM: -2.16%

O=C1CC2(CCN(Cc3ccc(-c4ccn[nH]4)s3)CC2)CN1
cytotoxicity at 10 µM: -137%

COc1ccc(OC)c(C2CCN(C3CCOCC3)C2)c1 (configuration not stated)
cytotoxicity at 10 µM: -6.28%

NC(=O)N1CCCC(C(=O)NCc2noc(Cc3ccccc3)n2)C1 (configuration not stated)
cytotoxicity at 10 µM: 2.4%

CCC(C(=O)NC(C)(C)C)n1cccc(OC)c1=O (configuration not stated)
cytotoxicity at 10 µM: -1.04%

CCOCC(=O)N1CCc2c(ncnc2N2CCOCC2)C1
cytotoxicity at 10 µM: -6.63%

CC(=O)NC1CC(C)(C)Cc2c1cnn2-c1cccc(F)c1 (configuration not stated)
cytotoxicity at 10 µM: -144%

COCCCN1CC2(CCCN(c3ncnc4[nH]ccc34)C2)CCC1=O (configuration not stated)
cytotoxicity at 10 µM: -4.67%

CN(C)C(=O)Cc1ccc(NC(=O)NC2CCCCC2)cc1
cytotoxicity at 10 µM: -11.3%

O=C(c1cc(COc2ccc3c(c2)OCO3)[nH]n1)N1CC=CC1CO (configuration not stated)
cytotoxicity at 10 µM: -6.49%

CC(c1nc(C2CC2)no1)N1CCN(CCN2CCCC2=O)CC1 (configuration not stated)
cytotoxicity at 10 µM: -10.9%

Cc1nc(CC(=O)N2CCc3nnc(N(C)C)cc3C2)cs1
cytotoxicity at 10 µM: -7.07%

COc1cc(C)nc(N2CCN(C(=O)CSC)CC2)n1
cytotoxicity at 10 µM: -6.42%

Cc1cnn(CCNCc2csc(-c3ccsc3)n2)c1
cytotoxicity at 10 µM: -6.75%

CC(C)Oc1ncccc1CNC(=O)N1CCC(n2cccc2)CC1
cytotoxicity at 10 µM: 3.48%

CC(Cn1cccn1)NC(=O)NCCc1cccs1 (configuration not stated)
cytotoxicity at 10 µM: -15.3%

c1csc(-c2noc(CN3CCCC3Cn3cccn3)n2)c1 (configuration not stated)
cytotoxicity at 10 µM: -12.7%

CCN(Cc1cccc2c1OCO2)C(=O)Nc1ccccn1
cytotoxicity at 10 µM: -21.7%

Cc1cc(NC(=O)CN2CCC(N3CCNC3=O)CC2)on1
cytotoxicity at 10 µM: 2.99%

Cc1cnn(CC2CCCN2C(=O)c2ccc(F)c(F)c2)c1 (configuration not stated)
cytotoxicity at 10 µM: -7.68%

CCN(CC)CC(=O)N1CCCCC1c1nc(C)cs1 (configuration not stated)
cytotoxicity at 10 µM: -5.78%

COc1cc(CNC(=O)Nc2nnc(C(C)C)s2)ccn1
cytotoxicity at 10 µM: -8.24%

O=C(CCOCC(F)(F)F)N1CCCC(n2ccnc2)C1 (configuration not stated)
cytotoxicity at 10 µM: -8.14%

CN(CCc1ccncc1)CC1CCCN1c1cccnn1 (configuration not stated)
cytotoxicity at 10 µM: 1.09%

O=C(NCCCn1ccnc1)NCC(c1ccco1)N1CCCCC1 (configuration not stated)
cytotoxicity at 10 µM: 5.71%

CCOc1ccc(OCC(O)CN2CCN(S(C)(=O)=O)CC2)cc1 (configuration not stated)
cytotoxicity at 10 µM: -36.8%

O=C(c1csc(-c2cccs2)n1)N1CCCC1Cn1cccn1 (configuration not stated)
cytotoxicity at 10 µM: -4.69%

CNC(=O)[C@@H](c1ccccc1OC)N1CCC[C@H]1C(=O)N1CC[C@@H](O)C1
cytotoxicity at 10 µM: -2.71%

CN1C(=O)CC(c2ccccc2)C12CCN(CCO)CC2 (configuration not stated)
cytotoxicity at 10 µM: 6.47%

Cc1cccc(C(=O)N2C[C@@H](OCc3ccncc3)[C@@H]3OCCC[C@@H]32)n1
cytotoxicity at 10 µM: -5.06%

COc1ccc2c(c1)C1(CCN(Cc3cnn(C)c3)CC1)N(C)CC2
cytotoxicity at 10 µM: -136%

CCN(C)c1ncnc2c1CCN(C(=O)c1cnccn1)CC2
cytotoxicity at 10 µM: -1.86%

O=C(NCc1ccco1)[C@H]1CC[C@@H]2[C@@H](CCN2Cc2cccnc2)O1
cytotoxicity at 10 µM: -3.68%

CN(C)CCN1C(=O)C[C@@H]2[C@@H]1CCN2S(=O)(=O)c1ccccc1
cytotoxicity at 10 µM: -7.52%

Cc1occc1C(=O)N1C[C@@H](OCc2cccnc2)[C@H]2OCCC[C@@H]21
cytotoxicity at 10 µM: 3.16%

COCCO[C@H]1CCN(Cc2ccsc2)[C@H]1Cc1cccnc1
cytotoxicity at 10 µM: -2.57%

O=C(c1ccncc1)N1CC[C@H]2[C@H]1CCN2S(=O)(=O)C1CC1
cytotoxicity at 10 µM: -126%

Fc1cnc(N2CCCn3c(nnc3Cn3ccnc3)C2)nc1
cytotoxicity at 10 µM: -140%

CCNc1nc2cn(-c3ccc(Cl)cc3)c(=O)c-2c[nH]1
cytotoxicity at 10 µM: 7.67%

Cc1cc(CN2C[C@@H]3CC[C@H]2CN(Cc2c(C)noc2C)C3)ccc1F
cytotoxicity at 10 µM: -6.74%

— ChEMBL document CHEMBL4513216, “Probing the Open Global Health Chemical Diversity Library for Multistage-Active Starting Points for Next-Generation Antimalarials” (ACS Infect Dis, 2020)
